Assay results as given in ChEMBL document CHEMBL1134384, “Development of new carboxylic acid-based MMP inhibitors derived from functionalized propargylglycines” (J Med Chem, 2001).
≈ marks a conversion by molar mass, not a printed value.

Tests used:
[1] = molecular target: Stromelysin-1 (Homo sapiens, UniProt P08254); experiment: Inhibitory activity against human matrix metalloprotease-3 (MMP-3) ([…])
[2] = molecular target: T1, Interstitial collagenase (Homo sapiens, UniProt P03956); experiment: Inhibitory activity against human matrix metalloprotease-1 in quenched fluorescence assay at […]
T1 sequence (P03956 whole entry): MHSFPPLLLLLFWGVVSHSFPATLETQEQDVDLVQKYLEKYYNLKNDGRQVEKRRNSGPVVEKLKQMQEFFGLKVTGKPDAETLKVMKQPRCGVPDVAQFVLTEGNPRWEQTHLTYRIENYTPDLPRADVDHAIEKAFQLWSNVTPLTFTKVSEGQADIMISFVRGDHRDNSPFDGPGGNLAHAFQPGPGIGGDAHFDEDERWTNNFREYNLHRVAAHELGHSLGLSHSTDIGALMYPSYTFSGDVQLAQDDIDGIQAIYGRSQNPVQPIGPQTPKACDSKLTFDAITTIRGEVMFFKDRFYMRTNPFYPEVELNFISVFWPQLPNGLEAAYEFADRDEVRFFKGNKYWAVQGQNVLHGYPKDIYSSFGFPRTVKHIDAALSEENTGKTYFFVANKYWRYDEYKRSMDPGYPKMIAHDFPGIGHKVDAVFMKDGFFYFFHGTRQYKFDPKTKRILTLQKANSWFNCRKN
Method in brief: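 Quenched fluorescence assay using truncated human recombinant enzymes expressed in E. coli, at final concentrations of 8 nM for MMP-1 and 16 nM for MMP-3. Substrate was Mca-Pro-Leu-Gly-Leu-Dpa-Ala-Arg-NH₂ at 4 μM, at 25 °C, in 50 mM Tris pH 7.5, 0.2 M NaCl, 5 mM CaCl₂, 0.02% Brij-35. Fluorescence (ex 328/em 393 nm) was read kinetically for 30 min. Eight inhibitor concentrations were tested and IC50 was fitted from Vi/V0.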

[3] = molecular target: 72 kDa type IV collagenase (Homo sapiens, UniProt P08253); experiment: Inhibitory activity against matrix metalloprotease-2 (MMP-2) in quenched fluorescence assay at […]
Method in brief: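 Full-length human recombinant proMMP-2 from CHO cells was activated with 1 mM APMA for 45 min and used at 1 nM final. Cleavage of 4 μM Mca-Pro-Leu-Gly-Leu-Dpa-Ala-Arg-NH₂ was followed at 25 °C in Tris pH 7.5/NaCl/CaCl₂/Brij-35 buffer, with fluorescence read kinetically for 30 min. IC50 came from 8 inhibitor concentrations.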

[4] = molecular target: T2, Collagenase 3 (Homo sapiens, UniProt P45452); experiment: Inhibitory activity against human matrix metalloprotease-13 in quenched fluorescence assay at pH 7.4
[5] = Half life was determined in fasted rats using cassette dosing technique.; format: ADME, organism-based; conditions: rat, in vivo
Method in brief: (§1)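 Fasted rats (n = 3/4) received cassette doses of 4–5 compounds per experiment at 1–5 mg/kg of each inhibitor. Each study included a control compound previously characterized in a single-compound experiment, to validate the data set and detect problems such as saturation of elimination.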

[6] = Bioavailability in rat (fasted) using cassette dosing; format: ADME, organism-based; conditions: in vivo; method in brief: as §1
[7] = Solubility was determined at a pH of […]; format: physicochemical; conditions: pH 7
[8] = molecular target: T2, Collagenase 3; experiment: Inhibition of human matrix metalloprotease-13 at pH 7.4

Sequence of 72 kDa type IV collagenase (P08253 whole entry): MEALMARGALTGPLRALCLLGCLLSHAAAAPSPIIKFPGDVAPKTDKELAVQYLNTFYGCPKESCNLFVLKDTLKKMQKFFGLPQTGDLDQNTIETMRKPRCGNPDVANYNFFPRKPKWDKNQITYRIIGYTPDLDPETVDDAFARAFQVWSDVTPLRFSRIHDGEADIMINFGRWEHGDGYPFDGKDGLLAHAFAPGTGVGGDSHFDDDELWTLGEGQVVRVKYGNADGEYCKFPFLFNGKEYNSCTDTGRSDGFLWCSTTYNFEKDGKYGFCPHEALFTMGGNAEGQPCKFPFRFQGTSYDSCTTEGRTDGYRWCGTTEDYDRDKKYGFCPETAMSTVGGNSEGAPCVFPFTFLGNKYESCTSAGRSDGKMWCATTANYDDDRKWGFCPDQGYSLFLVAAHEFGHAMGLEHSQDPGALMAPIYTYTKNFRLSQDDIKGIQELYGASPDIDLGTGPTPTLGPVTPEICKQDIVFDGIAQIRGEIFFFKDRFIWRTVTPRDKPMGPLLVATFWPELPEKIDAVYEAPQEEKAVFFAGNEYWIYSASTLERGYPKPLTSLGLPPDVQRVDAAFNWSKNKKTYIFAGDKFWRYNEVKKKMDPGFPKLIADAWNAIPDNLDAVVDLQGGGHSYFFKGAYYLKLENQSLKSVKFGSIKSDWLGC
Sequence of Stromelysin-1 (P08254 whole entry): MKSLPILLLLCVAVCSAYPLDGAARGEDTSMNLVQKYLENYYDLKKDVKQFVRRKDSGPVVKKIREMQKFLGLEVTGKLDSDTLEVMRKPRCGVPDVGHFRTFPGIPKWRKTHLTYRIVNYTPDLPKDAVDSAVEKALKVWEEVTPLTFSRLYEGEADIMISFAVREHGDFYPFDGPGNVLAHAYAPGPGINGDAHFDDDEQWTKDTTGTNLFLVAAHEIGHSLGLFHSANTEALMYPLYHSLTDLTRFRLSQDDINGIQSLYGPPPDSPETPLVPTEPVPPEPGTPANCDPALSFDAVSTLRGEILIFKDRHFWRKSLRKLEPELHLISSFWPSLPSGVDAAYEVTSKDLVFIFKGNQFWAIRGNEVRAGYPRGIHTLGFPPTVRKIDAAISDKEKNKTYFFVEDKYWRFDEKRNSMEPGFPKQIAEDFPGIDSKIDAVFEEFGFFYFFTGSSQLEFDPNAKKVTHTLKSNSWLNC

Compound	IC50 [1] [µM]	IC50 [2] [µM]	IC50 [3] [nM]	IC50 [4] [nM]	half-life [5] [min]	bioavailability [6] [%]	solubility [7] [µg/mL]	IC50 [8] [nM]
Cc1ccc(C#Cc2ccc(S(=O)(=O)NC(CC#Cc3ccccc3)C(=O)O)cc2)cc1 (stereo not given)	22.1	> 10	19	89	–	–	–	–
COCC#CCC(NS(=O)(=O)c1ccc(NC(=O)N2CCOCC2)cc1)C(=O)O (stereo not given)	> 10	> 10	2770	> 10000	–	–	–	–
COc1ccc(C#Cc2ccc(S(=O)(=O)NC(CC#Cc3ccccc3)C(=O)O)cc2)cc1 (stereo not given)	4.36	> 10	9	35	42	26	20 (≈ 43.5 µM)	–
COCCOCOCC#CCC(NS(=O)(=O)c1ccc(-c2ccc(OC)cc2)cc1)C(=O)O (stereo not given)	2.34	6.51	33	88	–	–	–	–
O=C(Nc1ccc(S(=O)(=O)NC(CC#CCN2CCOCC2)C(=O)O)cc1)c1ccc(Br)cc1 (stereo not given)	17.4	> 10	12	344	–	–	4400 (≈ 7990 µM)	–
CSc1ccc(-c2ccc(S(=O)(=O)NC(CC#CCN3CCOCC3)C(=O)O)cc2)cc1 (stereo not given)	5.06	11.5	24	–	–	–	–	–
COc1ccc(C#Cc2ccc(S(=O)(=O)NC(CC#CCN3CCOCC3)C(=O)O)cc2)cc1 (stereo not given)	6.6	–	28	–	216	12	151000 (≈ 313000 µM)	–
COc1ccc(-c2ccc(S(=O)(=O)NC(CC#Cc3ccccc3)C(=O)O)cc2)cc1 (stereo not given)	2.28	2	12	21	102	49	20 (≈ 45.9 µM)	–
O=C(O)C(CC#Cc1ccccc1)NS(=O)(=O)c1ccc(-c2ccc(F)cc2)cc1 (stereo not given)	8.9	5.6	175	231	–	–	–	–
COc1ccc(-c2ccc(S(=O)(=O)NC(CC#CCN3CCN(C(=O)OC(C)(C)C)CC3)C(=O)O)cc2)cc1 (stereo not given)	> 10	> 10	661	–	–	–	–	–
COc1ccc(C#Cc2ccc(S(=O)(=O)NC(CC#Cc3ccccc3)C(=O)O)s2)cc1 (stereo not given)	10.1	–	46	–	–	–	–	145
COc1ccc(-c2ccc(S(=O)(=O)NC(CC#CCN3CCCC3)C(=O)O)cc2)cc1 (stereo not given)	> 10	> 10	100	–	–	–	–	–
COc1ccc(-c2ccc(S(=O)(=O)NC(CC#Cc3cccc(N4CCOCC4)c3)C(=O)O)cc2)cc1 (stereo not given)	3.52	3.66	16	24	6	7	580 (≈ 1110 µM)	–
CSc1ccc(-c2ccc(S(=O)(=O)NC(CC#Cc3ccccc3)C(=O)O)cc2)cc1 (stereo not given)	3.4	0.631	6	16	–	–	–	–
COc1ccc(-c2ccc(S(=O)(=O)NC(CC#Cc3ccccc3)C(=O)O)s2)cc1 (stereo not given)	1.32	3.25	20	–	–	–	30 (≈ 67.9 µM)	–
O=C(Nc1ccc(S(=O)(=O)NC(CC#Cc2ccccc2)C(=O)O)cc1)c1ccc(Cl)cc1 (stereo not given)	3.57	> 10	6	127	–	–	–	–
CO[C@H](C#Cc1ccccc1)C(NS(=O)(=O)c1ccc(-c2ccc(SC)cc2)cc1)C(=O)O (stereo not given in full)	5.1	3.4	8	33	–	–	120 (≈ 249 µM)	–
O=C(O)C(CC#Cc1ccccc1)NS(=O)(=O)c1ccc(-c2ccc(Oc3ccccc3)cc2)cc1 (stereo not given)	4.56	> 10	1470	2150	–	–	–	–
COCC#CCC(NS(=O)(=O)c1ccc(NC(=O)c2ccc(Br)cc2)cc1)C(=O)O (stereo not given)	8.62	> 10	6	270	–	–	–	–
COc1ccc(-c2ccc(S(=O)(=O)NC(CC#Cc3ccc(N4CCOCC4)cc3)C(=O)O)cc2)cc1 (stereo not given)	14.6	> 10	158	–	–	–	–	–
COc1ccc(-c2ccc(S(=O)(=O)NC(CC#CCN3CCOCC3)C(=O)O)cc2)cc1 (stereo not given)	10.7	13.7	104	–	–	–	–	–
COCC#CCC(NS(=O)(=O)c1ccc(-c2ccc(Br)cc2)cc1)C(=O)O (stereo not given)	3.33	24.8	17	147	–	–	12000 (≈ 26500 µM)	–
